Most compounds without a hit are left out; they make up all but 3.3% or so of the library.
Xi reactivation – reactivates the inactive X chromosome in mouse fibroblasts. XiGFP mouse fibroblasts, % GFP-positive cells imaging, 3 d; cells co-treated with 5-aza-dC sensitizer; scaled so ellipticine positive control = 100%. activation, % at 7.58 µM. 360,000 tested, 0.055% active. AID 743238;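 active = mean normalized replicate activation at least 10% and every replicate at or above 10%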;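 also: 0% = median of on-plate neutral control wells and 100% = ellipticine 6 µM median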
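Material: SV40-immortalized XiGFP fibroblast cells, line 68-5-11 | Buffer or medium: DMEM containing 5-aza-dC | Dosing: One concentration, pinned | Times: 3 d treatment, 15 min room-temperature fixation | Controls: Ellipticine 6 µM positive control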
PglD DTNB – PglD (C. jejuni) enzyme inhibition; purified PglD enzyme, DTNB colorimetric CoA detection; inhibition, % at 12.5 µM; 360,000 tested, 0.098% active; AID 602405; in the data active = inhibition above about 16%, passing the limit was not always enough
E-selectin induc – induces E-selectin expression in human endothelial cells | P16581 | HUVEC E-selectin immunofluorescence imaging; normalized: neutral wells 0, TNF-alpha wells 100 | activation, % at 7.58 µM | 260,000 tested, 0.37% active | AID 686992;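 active = mean E-selectin-positive cell signal at least 10% of the positive control, reached in at least 60% of replicates, without over 20% cell loss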
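material = human umbilical vein endothelial cells (HUVEC), E-selectin induction | quantity = 3,000 cells/well | medium = EGM-2 growth medium on 0.1% gelatin-coated wells | technique = immunofluorescence imaging | read-out basis = % PE-positive cells | control set = TNF-alpha positive control, DMSO neutral control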
Statin myotox sup – suppression of simvastatin myotoxicity; C2C12 myotubes + simvastatin, ATP luminescence, 48 h; scaled: DMSO 0, geranylgeraniol control 100; rescue of ATP level, % at 7.49 µM; 330,000 tested, 0.78% active;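 active = mean ATP rescue above about 67%, or every replicate alone reaching that limit, limit read from the data, passing the limit was not always enough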;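 also: myotubes were challenged with 10 µM simvastatin during compound exposure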
FGF22 binding – binders of recombinant human FGF22 by thermal shift. 340,000 tested, 1.5% active. AID 651658. activity (Tm shift, normalised), % at 9.99 µM. Q9HCT0. SYPRO orange fluorescence; percent of sucrose octasulfate shift, DMSO zero;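 active = mean Tm shift, scaled 0 neutral to 100 positive control, at about 1.3% or above, every replicate too, limit read from the data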
DENV2 CPE – protects cells from dengue virus 2 cytopathic effect. DENV2-infected cells, cytopathic effect rescue, plate reader. CPE inhibition, % at 9.99 µM. AID 651640. 350,000 tested, 1.7% active; in the data active = CPE inhibition above about 20%, passing the limit was not always enough; tested in BHK-21 cells;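 also: 0% = median of neutral control wells and 100% = median of positive control wells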
The depositor's hits bear a star; ! = not active in a repeat.

For COc1ccc(/C=C(\NC(=O)c2ccccc2)C(=O)OCC2CCCN3CCCCC23)cc1OC (stereo not given) the results were Xi reactivation 0, FGF22 binding 44* and DENV2 CPE -6.
Cc1ccc(OCCCn2c(CO)nc3ccccc32)cc1 was read as PglD DTNB -3 and Statin myotox sup 134*.
`Cc1[nH][nH]c(=O)c1C=NCc1cccnc1` gave Xi reactivation 0, PglD DTNB 5, Statin myotox sup -5, FGF22 binding 44* and DENV2 CPE 5.
Cc1noc(C)c1NC(=O)Nc1ccc2c(c1)C(=O)N([C@H](C)CO)C[C@@H](C)[C@H](CN(C)C(=O)Nc1ccc(C(F)(F)F)cc1)O2 was read as Xi reactivation 0, PglD DTNB -3, E-selectin induc 0, Statin myotox sup -13, FGF22 binding -1 and DENV2 CPE -1.
O=C(C[C@H]1CC[C@H]2[C@@H](COC[C@@H](O)CN2C(=O)c2ccc(F)cc2)O1)NCCCN1CCOCC1 was read as Xi reactivation 0, PglD DTNB 5, E-selectin induc 0, Statin myotox sup -7, FGF22 binding 0 and DENV2 CPE 20*.
Cc1c(NC(=O)c2cccc(S(=O)(=O)N(C)c3ccccc3)c2)c(=O)n(-c2ccccc2)n1C was read as Xi reactivation 0, PglD DTNB 0, Statin myotox sup 11, FGF22 binding 0 and DENV2 CPE inconclusive.
For O=C(NC1CCC1)[C@H]1[C@H](CO)[C@H]2Cn3c(ccc(C4=CCCCC4)c3=O)[C@H]2N1C(=O)C1CCOCC1 the results were Xi reactivation 0, PglD DTNB 3, E-selectin induc 0, Statin myotox sup 19, FGF22 binding 0 and DENV2 CPE 65*.
Screening CC(C)C(=O)Nc1nnc(S(=O)(=O)N2CCc3ccccc32)s1 returned Xi reactivation 0, PglD DTNB -4, E-selectin induc 1, Statin myotox sup 1, FGF22 binding 0 and DENV2 CPE 107*.
C[C@@H]1CN([C@H](C)CO)C(=O)CCCn2cc(nn2)CO[C@H]1CN(C)C(=O)Nc1ccccc1C(F)(F)F was read as Xi reactivation 0, PglD DTNB -1, E-selectin induc 0, Statin myotox sup 0, FGF22 binding 0 and DENV2 CPE 48*!.
`CCN1CCN(c2nc3sc4c(c3c(=O)n2-c2ccc(OC)cc2)CCCCC4)CC1` gave PglD DTNB 4 and Statin myotox sup -25.
For C[C@@H]1CN([C@H](C)CO)C(=O)c2cc(NC(=O)c3ccncc3)ccc2O[C@@H]1CN(C)C(=O)Nc1ccc2c(c1)OCO2 the results were Xi reactivation 0, PglD DTNB 6, E-selectin induc 40*, Statin myotox sup 32, FGF22 binding 0 and DENV2 CPE inconclusive.
`O=C(C[C@@H]1C=C[C@@H](NC(=O)C2CCOCC2)[C@@H](CO)O1)Nc1ccccc1` gave Xi reactivation 0, E-selectin induc 0 and DENV2 CPE -4.
Screening O=C(NCCOc1ccccc1)C1CCN(C(=O)Nc2ccccc2)CC1 returned Xi reactivation 0, PglD DTNB 0, E-selectin induc 0, Statin myotox sup 6, FGF22 binding 1 and DENV2 CPE -3.
For CCCCCCn1c(C(C)O)nc2ccccc21 (stereo not given) the results were PglD DTNB 1 and Statin myotox sup 111*.
CC(=O)N(C)C[C@@H]1Oc2ccc(N(C)C)cc2CC(=O)N(C)C[C@@H]1C was read as Xi reactivation 0.
CO[C@@H](CN(C)Cc1ccc(-c2ccccn2)cc1)[C@H](C)CN(C(=O)Nc1ccc(F)cc1)[C@H](C)CO was read as Xi reactivation 0, PglD DTNB 2, E-selectin induc 0, Statin myotox sup 19, FGF22 binding 8.2* and DENV2 CPE -2.

Source: PubChem (Broad Institute)
